In assay [1] the test system is Staphylococcus epidermidis. Put plainly: Antibacterial activity against methicillin-resistant Staphylococcus epidermidis ATCC 14990 after 24 hrs by macrobroth dilution method. The settings on record: ATCC 14990, 24 h. It counts as functional. Background: In broth dilution the organism is exposed to a series of concentrations in liquid medium.
The subject of assay [2] is Stenotrophomonas maltophilia. Put plainly: Antibacterial activity against Stenotrophomonas maltophilia CAN-ICU 62585 after 24 hrs by macrobroth dilution method. It counts as functional. The settings on record: CAN-ICU 62585, 24 h. The method in brief:
(§1)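 Broth macrodilution was run following CLSI methodology against ATCC reference strains and clinical isolates from the Canadian Intensive Care Unit (CAN-ICU) study, with Gram-positive and Gram-negative organisms tested. The value is the minimum inhibitory concentration, reported in μg/mL.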

Assay [3] relates to Acinetobacter baumannii. Put plainly: Antibacterial activity against Acinetobacter baumannii CAN-ICU 63169 after 24 hrs by macrobroth dilution method. It counts as functional. Conditions: CAN-ICU 63169, 24 h. The procedure, abridged: as §1
The test system of assay [4] is Klebsiella pneumoniae. Description: Antibacterial activity against Klebsiella pneumoniae ATCC 13883 after 24 hrs by macrobroth dilution method. Conditions: ATCC 13883, 24 h.
The test system of assay [5] is Pseudomonas aeruginosa. Description: Antibacterial activity against Pseudomonas aeruginosa ATCC 27853 after 24 hrs by macrobroth dilution method. Type of assay: functional. The settings on record: ATCC 27853, 24 h. The method in brief: as §1
Assay [6] has as its system Pseudomonas aeruginosa. Put plainly: Antibacterial activity against Pseudomonas aeruginosa CAN-ICU 62308 after 24 hrs by macrobroth dilution method. Type of assay: functional. The settings on record: CAN-ICU 62308, 24 h. The procedure, abridged:
as §1

Assay [7] has as its system Staphylococcus aureus. Description: Antibacterial activity against Staphylococcus aureus ATCC 29213 after 24 hrs by macrobroth dilution method. It counts as functional. The settings on record: ATCC 29213, 24 h. The method in brief:
(§2)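 Reference strains from the American Type Culture Collection were tested by broth macrodilution following CLSI methodology. The read-out was the minimum inhibitory concentration, reported in μg/mL. The same method was used for the Gram-positive and Gram-negative organisms.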

In assay [8] the test system is Escherichia coli. Description: Antibacterial activity against gentamicin-resistant Escherichia coli ATCC 6174 after 24 hrs by macrobroth dilution method. It counts as functional. The settings on record: ATCC 6174, 24 h. The procedure, abridged: as §2
For assay [9], the system named is Staphylococcus epidermidis. Put plainly: Antibacterial activity against Staphylococcus epidermidis […] after 24 hrs by macrobroth dilution method. Type of assay: functional. The procedure, abridged:
as §1

Assay [10] concerns Escherichia coli. Put plainly: Antibacterial activity against Escherichia coli CAN-ICU 63074 after 24 hrs by macrobroth dilution method. Type of assay: functional. Conditions: CAN-ICU 63074, 24 h. The method in brief: as §1
The subject of assay [11] is Escherichia coli. Description: Antibacterial activity against Escherichia coli ATCC 25922 after 24 hrs by macrobroth dilution method. The settings on record: ATCC 25922, 24 h. Type of assay: functional. The procedure, abridged: as §2
Assay [12] deals with Streptococcus pneumoniae. Description: Antibacterial activity against Streptococcus pneumoniae ATCC 49619 after 24 hrs by macrobroth dilution method. It counts as functional. Conditions: ATCC 49619, 24 h. The method in brief:
as §1

Assay [13] concerns Staphylococcus aureus. Description: Antibacterial activity against methicillin-resistant Staphylococcus aureus ATCC 33592 after 24 hrs by macrobroth dilution method. Type of assay: functional. Conditions: ATCC 33592, 24 h. The method in brief:
as §2

Experimental findings from ChEMBL document CHEMBL1158537, “Antibacterial activities of aminoglycoside antibiotics-derived cationic amphiphiles. Polyol-modified neomycin B-, kanamycin A-, amikacin-, and neamine-based amphiphiles with potent broad spectrum antibacterial activity” (2010) are described below.

Molecules are shown by their SMILES. In brackets after ≈: the same amount, converted by molar mass. Where only a bound is given, the exact number is not on record here.

In the case of `NCC[C@H](O)C(=O)N[C@@H]1C[C@H](N)[C@@H](O[C@H]2O[C@H](CN)[C@@H](O)[C@H](O)[C@H]2O)[C@H](O)[C@H]1O[C@H]1O[C@H](CO)[C@@H](O)[C@H](N)[C@H]1O` [AMIKACIN], the MIC – broadly, the lowest concentration found to suppress growth – in [1] was 2 µg/mL (≈ 3.42 µM); in assay [2] it was more than 512 µg/mL; in assay [3] it was 128 µg/mL (≈ 219 µM); in assay [4], 0.5 µg/mL (≈ 0.854 µM); in assay [5], 4 µg/mL (≈ 6.83 µM); in assay [6], 128 µg/mL (≈ 219 µM). The MIC in [7] came out at 4 µg/mL (≈ 6.83 µM); in [8] it was 2 µg/mL (≈ 3.42 µM); in [9] it was 1 µg/mL (≈ 1.71 µM); in [10] it was 32 µg/mL (≈ 54.6 µM); in assay [11] it was 4 µg/mL (≈ 6.83 µM); in [12], 8 µg/mL (≈ 13.7 µM). The MIC in [13] came to 8 µg/mL (≈ 13.7 µM).
Regarding `COC[C@H]1O[C@@H](O[C@@H]2[C@@H](OC)[C@H](N)C[C@H](N)[C@H]2O[C@H]2O[C@H](CN)[C@@H](OC)[C@H](OC)[C@H]2N)[C@H](OC)[C@@H]1O[C@H]1O[C@@H](CN)[C@@H](OC)[C@H](OC)[C@H]1N.O=C(O)C(F)(F)F`, the MIC in [1], in assay [2], in [3], in [4], in assay [5] and in [6] was more than 256 µg/mL throughout. Further, the MIC was more than 256 µg/mL in [7]; more than 256 µg/mL in [8]; 256 µg/mL in assay [9]; more than 256 µg/mL in assay [10]; more than 256 µg/mL in assay [11]; more than 256 µg/mL in assay [12]. In [13], this molecule yielded an MIC of more than 256 µg/mL.
As for `NC[C@@H]1O[C@H](O[C@H]2[C@@H](OC(=O)Nc3ccccc3)[C@H](O[C@@H]3[C@@H](OC(=O)Nc4ccccc4)[C@H](N)C[C@H](N)[C@H]3O[C@H]3O[C@H](CN)[C@@H](OC(=O)Nc4ccccc4)[C@H](OC(=O)Nc4ccccc4)[C@H]3N)O[C@@H]2COC(=O)Nc2ccccc2)[C@H](N)[C@@H](OC(=O)Nc2ccccc2)[C@@H]1OC(=O)Nc1ccccc1.O=C(O)C(F)(F)F`, the MIC worked out at 0.5 µg/mL in assay [1]; 4 µg/mL in [2]; 32 µg/mL in assay [3]; 256 µg/mL in assay [4]; 256 µg/mL in [5]; 128 µg/mL in assay [6]. For the same molecule, the MIC in assay [7] was 1 µg/mL; in assay [8], 16 µg/mL; in assay [9], 0.5 µg/mL; in assay [10] it was 16 µg/mL; in [11] it was 32 µg/mL; in [12] it was 16 µg/mL. In assay [13], this molecule had a minimal inhibitory concentration (MIC) of 1 µg/mL.
`NC[C@@H]1O[C@H](O[C@H]2[C@@H](O)[C@H](O[C@@H]3[C@@H](O)[C@H](N)C[C@H](N)[C@H]3O[C@H]3O[C@H](CN)[C@@H](O)[C@H](O)[C@H]3N)O[C@@H]2CO)[C@H](N)[C@@H](O)[C@@H]1O` [FRAMYCETIN]: the MIC in assay [1] is 0.5 µg/mL (≈ 0.813 µM); in assay [2] it was more than 512 µg/mL; in [3] it was 64 µg/mL (≈ 104 µM); in assay [4], 1 µg/mL (≈ 1.63 µM); in [5] it was 512 µg/mL (≈ 833 µM); in [6], 512 µg/mL (≈ 833 µM). In addition, the MIC in [7] is 1 µg/mL (≈ 1.63 µM); in assay [8], 8 µg/mL (≈ 13 µM); in assay [9] it was 0.25 µg/mL (≈ 0.407 µM); in [11], 4 µg/mL (≈ 6.51 µM); in [12] it was 32 µg/mL (≈ 52.1 µM); in assay [13], 256 µg/mL (≈ 416 µM).
